Calls of active or inactive are those of the source. The rule behind the calls is not given here.
Legend:
[1] = tested on: Hepatitis C virus; test: Antiviral activity against HCV genotype 1b Con1 infected in human Huh7.5 cells assessed as inhibition of NS5B expression at 2 uM by DAPI staining based confocal microscopy; format: functional, organism-based; details: Hepacivirus hominis, isolate Con1, Huh-7
Method in brief: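 Con1b replicon cells treated at 2 μM. Stained with Alexa red anti-NS5A and Alexa green anti-NS5B antibodies plus DAPI, then imaged by confocal microscopy for colocalization. Images representative of at least three experiments.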

[2] = tested on: Hepatitis C virus; test: Antiviral activity against HCV genotype 1b Con1 infected in human Huh7 cells xenografted in immunodeficient NOD/SCID mouse assessed as inhibition of NS5B expression in liver at 50 mg/kg, ip up to 14 days by DAPI staining based confocal microscopy; format: functional, organism-based; details: Hepacivirus hominis, isolate Con1, Huh-7
[3] = tested on: Mus musculus; test: Hepatotoxicity in BALB/c mouse assessed as changes in serum alanine transaminase level at 50 mg/kg, iv for 2 weeks by GPT kit assay; format: toxicity, organism-based; details: in vivo, 336 h
[4] = tested on: Hepatitis C virus; test: Antiviral activity against HCV genotype 1b Con1 infected in human Huh7.5 cells assessed as stimulation of STAT1 expression at 2 uM incubated up to 96 hrs by Western blot analysis; format: functional, organism-based; details: Hepacivirus hominis, isolate Con1, Huh-7, TDE = time-dependent effect
[5] = target: T1, Peptidyl-prolyl cis-trans isomerase A (Homo sapiens, UniProt P62937); test: Inhibition of recombinant GST-tagged Cyclophilin A (unknown origin) interaction with HCV GST-tagged NS5B at 2 to 4 uM by GST pulldown assay
[6] = tested on: Hepatitis C virus; test: Antiviral activity against HCV genotype 1b Con1 infected in human Huh7 cells xenografted in immunodeficient NOD/SCID mouse assessed as inhibition of NS5A expression in liver at 50 mg/kg, ip up to 14 days by Western blot analysis; format: functional, organism-based; details: Hepacivirus hominis, isolate Con1, Huh-7
Method in brief: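 Liver tissue from NOD/SCID mice engrafted with Huh7 Con1b replicon cells and dosed ip at 50 mg/kg for 14 days (5 per group). NS5A protein read by SDS-PAGE Western blot with chemiluminescence detection.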

[7] = Cytotoxicity against BALB/c mouse splenocytes assessed as reduction in cell viability at 1 to 10 uM; format: cell-based; details: splenocyte
[8] = tested on: Hepatitis C virus; test: Antiviral activity against HCV genotype 1b Con1 infected in human Huh7.5 cells assessed as inhibition of NS5A expression in total cell lysate at 2 uM by Western blot analysis; format: functional, organism-based; details: Hepacivirus hominis, isolate Con1, Huh-7
Method in brief: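 Con1b replicon cells treated with 2 μM. Total lysates, and a membrane fraction prepared by hypotonic buffer, dounce homogenization, 220g spin and then 68 000g for 1 h at 4 °C, analyzed by Western blot for NS5A and NS5B.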

[9] = tested on: Hepatitis C virus; test: Antiviral activity against HCV infected in human Huh7.5 cells assessed as inhibition of IL-8 level by ELISA in presence of IFN-alpha; format: functional, organism-based; details: Hepacivirus hominis; Huh-7
[10] = tested on: Hepatitis C virus; test: Antiviral activity against HCV genotype 1b Con1 infected in human Huh7.5 cells assessed as stimulation of OAS1 expression at 2 uM incubated up to 96 hrs by Western blot analysis; format: functional, organism-based; details: Hepacivirus hominis, isolate Con1, Huh-7, TDE = time-dependent effect
[11] = tested on: Mus musculus; test: Nephrotoxicity in BALB/c mouse assessed as changes in serum creatinine level at 50 mg/kg, iv for 2 weeks; format: toxicity, organism-based; details: in vivo, 336 h
[12] = species: Mus musculus; test: Activation of calcium-dependent calcineurin phosphatase activity in ionomycin-stimulated BALB/c mouse assessed as production of IL-2 at 1 to 10 uM after 24 hrs by ELISA
Method in brief: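 Mouse spleen cells, 2 × 10^6/well, stimulated with ionomycin 1 μg/mL and treated with a dose series for 24 h at 37 °C. Media from triplicate wells pooled. IL-2 measured by ELISA and calculated from IL-2 standards.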

[13] = tested on: Hepatitis C virus; test: Antiviral activity against HCV infected in human Huh7.5 cells assessed as inhibition of HCV-specific RNA by qRT-PCR method in presence of telaprevir; format: functional, organism-based; details: Hepacivirus hominis; Huh-7
[14] = tested on: Mus musculus; test: Hepatotoxicity in BALB/c mouse assessed as changes in serum aspartate transaminase level at 50 mg/kg, iv for 2 weeks by GOT kit assay; format: toxicity, organism-based; details: in vivo, 336 h
[15] = tested on: Hepatitis C virus; test: Antiviral activity against HCV infected in human Huh7.5 cells assessed as inhibition of HCV-specific RNA by qRT-PCR method in presence of IFN-alpha; format: functional, organism-based; details: Hepacivirus hominis; Huh-7
[16] = tested on: Hepatitis C virus; test: Antiviral activity against HCV genotype 1b Con1 infected in human Huh7.5 cells assessed as stimulation of ISG15 mRNA expression at 2 uM incubated up to 96 hrs by qRT-PCR method; format: functional, organism-based; details: Hepacivirus hominis, isolate Con1, Huh-7, TDE = time-dependent effect
Method in brief: (§1)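 mRNA measured by SYBR Green qRT-PCR using the 2^−ΔΔCT method, normalized to GAPDH and expressed as fold change vs controls.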

[17] = target: Peptidyl-prolyl cis-trans isomerase B (Homo sapiens, UniProt P23284); test: Dissociation rate to Cyclophilin B (unknown origin) by surface plasmon resonance analysis
[18] = target: T1, Peptidyl-prolyl cis-trans isomerase A; test: Inhibition of recombinant GST-tagged Cyclophilin A (unknown origin) interaction with HCV GST-tagged NS5A at 2 to 4 uM by GST pulldown assay
[19] = tested on: Hepatitis C virus; test: Antiviral activity against HCV genotype 1b Con1 infected in human Huh7.5 cells assessed as stimulation of STAT1 mRNA expression at 2 uM incubated up to 96 hrs by qRT-PCR method; format: functional, organism-based; details: Hepacivirus hominis, isolate Con1, Huh-7, TDE = time-dependent effect; method in brief: as §1
[20] = tested on: Hepatitis C virus; test: Antiviral activity against HCV genotype 1b Con1 infected in human Huh7.5 cells assessed as stimulation of IRF9 mRNA expression at 2 uM incubated up to 96 hrs by qRT-PCR method; format: functional, organism-based; details: Hepacivirus hominis, isolate Con1, Huh-7, TDE = time-dependent effect; method in brief: as §1
[21] = tested on: Hepatitis C virus; test: Antiviral activity against HCV genotype 1b Con1 infected in human Huh7.5 cells assessed as stimulation of OAS1 mRNA expression at 2 uM incubated up to 96 hrs by qRT-PCR method; format: functional, organism-based; details: Hepacivirus hominis, isolate Con1, Huh-7, TDE = time-dependent effect; method in brief: as §1
[22] = target: T1, Peptidyl-prolyl cis-trans isomerase A; test: Inhibition of human Cyclophilin A interaction with HCV genotype 1b Con1 NS5B in human Huh7.5 cells after 72 hrs by mammalian two-hybrid assay; format: cell-based; details: Huh-7
[23] = tested on: Hepatitis C virus; test: Antiviral activity against HCV infected in human Huh7.5 cells assessed as inhibition of IL-8 level by ELISA in presence of ribavirin; format: functional, organism-based; details: Hepacivirus hominis; Huh-7
[24] = tested on: Hepatitis C virus; test: Antiviral activity against HCV genotype 1b Con1 infected in human Huh7.5 cells assessed as stimulation of ISG15 expression at 2 uM incubated up to 96 hrs by Western blot analysis; format: functional, organism-based; details: Hepacivirus hominis, isolate Con1, Huh-7, TDE = time-dependent effect
[25] = tested on: Mus musculus; test: Toxicity in NOD/SCID mouse assessed as body weight change at 50 mg/kg, ip measured up to 14 days; format: organism-based; details: in vivo, 336 h
[26] = Cytotoxicity against HCV genotype 2a JFH1 infected human Huh7.5 cells expressing GFP-fused NS5A assessed as reduction in cell viability measured 72 hrs post infection by hoechst 33342 staining based confocal microscopy; set-up: species or system Huh-7
[27] = tested on: Hepatitis C virus; test: Antiviral activity against HCV genotype 1b Con1 infected in human Huh7.5 cells assessed as stimulation of IRF9 expression at 2 uM incubated up to 96 hrs by Western blot analysis; format: functional, organism-based; details: Hepacivirus hominis, isolate Con1, Huh-7, TDE = time-dependent effect
[28] = Selectivity index, ratio of CC50 for mock-infected human Huh7.5 cells to EC50 for recombinant HCV genotype 2a JFH1; set-up: species or system Huh-7
Method in brief: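 Huh7.5 cells infected with JFH1-Luc virus (MOI 0.004, 5 h, 37 °C) in the presence of 3-fold serial dilutions. EC50 came from Renilla luciferase on day 3. CC50 came from MTT viability of mock-infected Huh7.5 cells treated in parallel. SI = CC50/EC50.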

T1 sequence (P62937 whole entry, looked up): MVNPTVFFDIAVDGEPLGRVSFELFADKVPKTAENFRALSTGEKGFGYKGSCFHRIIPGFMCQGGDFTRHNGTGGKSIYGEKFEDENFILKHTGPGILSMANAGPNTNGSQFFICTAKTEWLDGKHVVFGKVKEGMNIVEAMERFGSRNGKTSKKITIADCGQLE
Peptidyl-prolyl cis-trans isomerase B, sequence (P23284 whole entry): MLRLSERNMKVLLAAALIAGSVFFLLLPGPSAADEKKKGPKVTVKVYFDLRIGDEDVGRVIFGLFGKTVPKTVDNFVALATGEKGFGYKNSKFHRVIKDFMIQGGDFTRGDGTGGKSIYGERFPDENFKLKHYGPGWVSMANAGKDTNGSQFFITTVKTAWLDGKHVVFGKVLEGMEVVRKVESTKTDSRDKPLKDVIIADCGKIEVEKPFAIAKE

In the case of `COc1cc(C(C(=O)NC2CCCCC2)N(C(=O)Cc2c[nH]c3ccccc23)c2ccc(C(C)C)cc2)cc(OC)c1OC` (stereo not drawn), the inhibition [1] is reported as “Active”, the inhibition [2] is reported as “Active” and the Activity [3] is reported as “Non-toxic”. For the same compound, the Activity [4] was “tde”, the inhibition [5] was “Active” and the inhibition [6] was “Active”. The Activity [7] was “Non-toxic”, the inhibition [8] was “Active” and the inhibition [9] was “Active”. For the same compound, the Activity [10] was “tde”, the Activity [11] was “Non-toxic” and the Activity [12] was “Active”. The inhibition [13] was “Active”, the Activity [14] was “Non-toxic” and the inhibition [15] was “Active”. The Activity [16] was “tde”, the koff [17] was 8.25 ×10⁻⁴ /s and the inhibition [18] was “Active”. The Activity [19] was “tde”, the Activity [20] was “tde” and the Activity [21] was “tde”. The inhibition [22] was “Active”, the inhibition [23] was “Active” and the Activity [24] was “tde”. The Activity [25] was “Non-toxic”, the CC50 at 72 h [26] was 22.3 µM and the Activity [27] was “tde”. The “Ratio CC50/EC50” value [28] was greater than 19.2.
